TRPC4 block: blocks the mouse TRPC4 cation channel. B-score at 10 µM. AID 2247. Q9QUQ5. 0.39% of 300,000 active. HEK293 TRPC4beta/mu-opioid, DAMGO-evoked Fluo4 calcium flux; active compounds read low;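 active means B-score over 3 SD under the library average, no early fluorescence shift, positive overall ratio signal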
Target sequence (Q9QUQ5 whole entry, looked up): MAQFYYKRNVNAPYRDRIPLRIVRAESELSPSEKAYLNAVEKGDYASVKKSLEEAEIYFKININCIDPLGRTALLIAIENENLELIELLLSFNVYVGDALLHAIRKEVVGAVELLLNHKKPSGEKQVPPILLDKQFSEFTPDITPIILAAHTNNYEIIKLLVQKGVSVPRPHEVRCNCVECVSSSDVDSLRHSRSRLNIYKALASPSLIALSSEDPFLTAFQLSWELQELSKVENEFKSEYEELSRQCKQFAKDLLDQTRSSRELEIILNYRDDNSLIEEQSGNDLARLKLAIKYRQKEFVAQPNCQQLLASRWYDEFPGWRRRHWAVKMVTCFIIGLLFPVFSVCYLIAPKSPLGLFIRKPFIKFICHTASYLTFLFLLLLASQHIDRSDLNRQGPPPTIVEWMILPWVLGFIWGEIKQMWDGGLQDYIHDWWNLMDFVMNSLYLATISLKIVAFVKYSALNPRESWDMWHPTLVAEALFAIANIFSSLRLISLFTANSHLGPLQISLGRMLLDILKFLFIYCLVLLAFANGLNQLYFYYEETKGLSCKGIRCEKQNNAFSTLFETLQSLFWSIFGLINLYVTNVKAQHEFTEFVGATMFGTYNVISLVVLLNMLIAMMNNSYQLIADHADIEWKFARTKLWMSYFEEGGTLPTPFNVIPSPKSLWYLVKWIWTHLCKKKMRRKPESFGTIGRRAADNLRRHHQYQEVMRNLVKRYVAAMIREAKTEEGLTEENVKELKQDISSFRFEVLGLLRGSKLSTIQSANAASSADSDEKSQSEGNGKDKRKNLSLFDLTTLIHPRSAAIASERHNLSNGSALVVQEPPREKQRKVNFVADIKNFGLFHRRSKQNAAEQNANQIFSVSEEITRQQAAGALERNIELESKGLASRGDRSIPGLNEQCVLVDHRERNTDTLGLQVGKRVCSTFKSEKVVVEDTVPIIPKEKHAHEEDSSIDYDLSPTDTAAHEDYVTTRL
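Signal: kinetic Fluo4 fluorescence imaging of calcium influx. Material: stable TRPC4beta/mu-opioid receptor HEK293 cells. Probe or stimulus: DAMGO in two steps, submaximal then maximal.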
TRPC6 inhibitor: mouse TRPC6 channel inhibition; HEK293-TRPC6, membrane potential dye, ACh-evoked depolarization; active compounds read low; B-score at 10 µM; 1.1% of 310,000 active; Q61143;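 active means B-score under library mean minus 3 SD, initial fluorescence not abnormally high, positive integrated signal ratio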;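 further: B-score derived from integrated fluorescence ratio over the kinetic read; more negative B-score means stronger inhibition of depolarization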
TRPC6 activator: activators of mouse TRPC6 channel; Q61143; HEK293-TRPC6 membrane potential dye fluorescence; active compounds read high; B-score at 10 µM; 0.13% of 310,000 active;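 active means B-score of the integrated fluorescence ratio above library mean plus 3 SD, and starting fluorescence ratio within library mean plus 5 SD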;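 further: higher score means more depolarization so channel activation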
TRPC4 agonist: activators of mouse TRPC4 channel; Q9QUQ5; B-score at 10 µM; HEK293 TRPC4beta/mu-opioid, Fluo4 calcium fluorescence; active compounds read high; 0.49% of 310,000 active;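 active means B-score above 5 SD of library B-scores, and initial fluorescence ratio not above library mean plus 5 SD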;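 further: positive B-score marks a calcium rise read as TRPC4 activation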
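system = HEK293 cells stably co-expressing mouse TRPC4beta and mu-opioid receptor | schedule = Fluo4 dye loading 45 min at room temperature, 110 s recording | measure = B-scored integrated calcium fluorescence ratio | signal = Fluo4 calcium-sensitive dye fluorescence, kinetic, 1 Hz baseline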
TRPC4 potent: allosterically enhances the mouse TRPC4 cation channel; Q9QUQ5; HEK293 TRPC4beta/mu-opioid, DAMGO EC20, Fluo-4 Ca2+ flux; active compounds read high; B-score at 10 µM; 0.42% of 310,000 active; AID 2227;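 active means B-score of calcium response area above 5 SD of library B-scores, with initial fluorescence ratio within 5 SD of library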;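 further: B-score of integrated fluorescence ratio over time as area under calcium response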
TRPC4 spec 2: mouse TRPC4 off-target activity of TRPC6 inhibitors, second screen; shares compounds with TRPC6 inhibitor; HEK293 TRPC4/MOR, membrane potential dye fluorescence; channel activated by saturating DAMGO dose; inhibition, % at 10 µM; 42% of 920 active;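 active means compounds whose fluorescence signal differed from control wells by over 3 SD, either direction, in both duplicate plates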
TRPC4 spec: selectivity of TRPC6 inhibitors: effect on mouse TRPC4 | HEK293 TRPC4/mu-opioid, membrane potential fluorescence | shares compounds with TRPC6 inhibitor | 61% of 920 active | AID 2777 | activity change, negative = inhibition, % at 10 µM;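 active means rise or fall in signal beyond 3 SD of buffer-only wells in both replicate plates, either sign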;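 further: integrated kinetic ratio of fluorescence range over baseline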
HEK293 MPD ctr 2-1: parental HEK293 nonspecific activity of TRPC6 inhibitors, second screen; shares compounds with TRPC6 inhibitor; parental HEK293 membrane potential dye fluorescence; maximal acetylcholine challenge after compound addition; signal change vs control, % at 10 µM; 31% of 920 active;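 active means membrane potential signal moving either way by over 3 SD of the maximum-effect control, in both duplicate plates, meaning non-specific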
HEK293 MPD ctr-1: checks TRPC6 inhibitor effects in parental HEK293 cells; shares compounds with TRPC6 inhibitor; parental HEK293 membrane potential dye fluorescence; membrane potential signal change, % at 10 µM; 60% of 920 active; AID 2780;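 active means membrane potential signal shifting up or down by more than 3 SD of buffer-only wells, on both duplicate plates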
HEK293 MPD ctr-2: parental HEK293 nonspecific activity of TRPC6 modulators; shares compounds with TRPC6 inhibitor; membrane potential dye fluorescence; membrane potential signal change, % at 10 µM; 51% of 2,400 active; AID 488924;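 active means membrane potential signal moves up or down beyond 5 SD from buffer-only wells, on both duplicate plates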
HEK293 MPD ctr 2-2: second check of TRPC6 modulator effects in parental HEK293 cells. membrane potential dye fluorescence; after compound, maximal acetylcholine stimulation. shares compounds with TRPC6 inhibitor. inhibition, % at 10 µM. 14% of 2,400 active;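 active means membrane potential signal drops by more than 5 SD from the mean control signal, in both duplicate plates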;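 further: plate controls were acetylcholine ECmax control wells for no effect and buffer only wells for full effect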
TRPC4/MOR mod: selectivity of TRPC6 modulators against mouse TRPC4; shares compounds with TRPC6 inhibitor; HEK293 TRPC4/mu-opioid, membrane potential fluorescence; percent change from control (negative = decrease, positive = increase), % at 10 µM; 69% of 2,400 active; AID 488927;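 active means membrane potential signal moved up or down beyond 5 SD of buffer control wells, in both duplicate plates, actives on both sides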;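 further: plate controls were assay buffer wells for no effect and DAMGO maximal-effect wells for full effect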
TRPC4/MOR inh 2: second check of whether TRPC6 modulators also affect mouse TRPC4 | inhibition, % at 10 µM | AID 488928 | shares compounds with TRPC6 inhibitor | HEK293 TRPC4/mu-opioid, membrane potential dye fluorescence; stimulated with maximal-effect DAMGO | 55% of 2,400 active;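 active means drop in membrane potential signal beyond 5 SD of the control wells in both duplicate plates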;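 further: TRPC4 counter screen for TRPC6 hits run under conditions tuned for TRPC6 not TRPC4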
TRPC6 inh conf: mouse TRPC6 inhibitor confirmation | inhibition, % at 10 µM | shares compounds with TRPC6 inhibitor | 43% of 3,300 active | HEK293-TRPC6, membrane potential dye, ACh-evoked depolarization | AID 488960;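 active means fluorescence ratio falls more than 5 SD below the full-stimulation control mean, in both duplicate runs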;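 further: integrated fluorescence ratio of peak minus minimum over baseline after agonist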
TRPC6 act confirm: mouse TRPC6 activator confirmation. shares compounds with TRPC6 inhibitor. HEK293-TRPC6 membrane potential dye fluorescence, FDSS. activation, % at 10 µM. 11% of 2,800 active. AID 488961;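 active means ratio signal rise beyond 5 SD above unstimulated control wells' mean, seen in both duplicate runs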;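 further: plate controls were buffer EC0 wells for no effect and acetylcholine ECmax response for full effect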
* marks the source's active call; other numbers are inactive results; i = inactive; . = no result shown. In the library only some 2.3% were active in any assay of this set; here they are far more common.

SMILES	TRPC4 block	TRPC6 inhibitor	TRPC6 activator	TRPC4 agonist	TRPC4 potent	HEK293 MPD ctr-2	HEK293 MPD ctr 2-2	TRPC4/MOR mod	TRPC4/MOR inh 2	TRPC6 inh conf	TRPC6 act confirm	others
CCOC(=O)c1c(NC(=O)CC)sc2c1CCN(Cc1ccccc1)C2	i	i	i	i	i	.	.	.	.	.	.
COC(=O)C1=C(COc2ccccc2)NC(=O)NC1c1ccc(Cl)cc1 (configuration not stated)	i	i	i	i	11*	.	.	.	.	.	.
Cc1ccc(NC(=O)Cn2ccc([N+](=O)[O-])n2)cc1Cl	i	i	i	i	i	.	.	.	.	.	.
CC(C)c1ccc(NC2CCCN(C(=O)c3cnc4ccccn4c3=O)C2)cc1 (configuration not stated)	i	-7*	i	i	i	.	.	.	.	i	i	TRPC4 spec 2=i;TRPC4 spec=i;HEK293 MPD ctr 2-1=i;HEK293 MPD ctr-1=i
Cc1cccc(NS(=O)(=O)c2cc(C(=O)OC(C)C(=O)NCc3ccc4c(c3)OCO4)ccc2C)c1 (configuration not stated)	i	i	i	i	i	.	.	.	.	.	.
COc1ccccc1N1CCN(C(=O)c2sc3ncnc(N4CCN(c5ccccn5)CC4)c3c2C)CC1	i	i	i	i	i	.	.	.	.	.	.
CC(=O)NS(=O)(=O)c1ccc(NC(=O)c2cc3c(=O)n4ccccc4nc3s2)cc1	i	-7.9*	i	i	i	.	.	.	.	i	i	TRPC4 spec 2=74%*;TRPC4 spec=-35%*;HEK293 MPD ctr 2-1=30%*;HEK293 MPD ctr-1=-653%*
COc1ccc(C2NC(=S)NC3=C2CCc2cc(OC)ccc23)cc1 (configuration not stated)	i	i	i	i	i	.	.	.	.	.	.
CC(C)CNC(=S)NC(=O)c1ccc(F)cc1	i	i	i	i	i	.	.	.	.	.	.
CCN1CCN(CCOc2ccc(Br)cc2C)CC1	i	i	i	i	i	.	.	.	.	.	.
CCOCCCNc1nc2nc3ccc(C)cn3c(=O)c2cc1C(=O)NCC1CCCO1 (configuration not stated)	i	-5.5*	i	i	i	149%*	61%*	24%*	i	i	.
COC(=O)c1c(NC(C)=O)sc2c1CCN(Cc1ccccc1)C2	i	-5.5*	i	i	i	-196%*	i	-34%*	37%*	i	i
CSc1ccc(S(=O)(=O)NCC(=O)OCC(=O)N(Cc2ccccc2)C(C)C)cc1[N+](=O)[O-]	i	i	i	i	i	.	.	.	.	.	.
Cc1cc(N2CCC(C)CC2)nc(-c2ccccc2O)n1	i	i	i	i	i	.	.	.	.	.	.
CN(C)CCCN(C(=O)c1nc2ccccc2s1)c1nc2ccc(F)cc2s1	i	i	i	i	i	.	.	.	.	.	.
C[N+]1(CCCOC(=O)C2(c3ccccc3)CCCC2)CCOCC1	i	-5.4*	i	i	i	i	i	i	i	i	i
Cc1cccc(N2CCN(C(=O)c3ccc4c(c3)c(C)c(C)n4C)CC2C)c1 (configuration not stated)	i	-5.1*	i	i	i	i	i	i	i	i	i
Cc1cc(C)nc(Nc2nc(C)c3cc4c(cc3n2)OCO4)n1	i	-6.8*	i	i	i	.	.	.	.	i	i	TRPC4 spec 2=i;TRPC4 spec=9.0%*;HEK293 MPD ctr 2-1=-138%*;HEK293 MPD ctr-1=8.5%*
CC(/C=N/n1c(-c2cccnc2)n[nH]c1=S)=C\c1ccccc1	i	i	i	i	i	.	.	.	.	.	.
Cc1c(C(=O)OC(C)CCN(C)C)oc2ccccc12 (configuration not stated)	i	-9.7*	i	i	i	.	.	.	.	i	.	TRPC4 spec 2=i;TRPC4 spec=7.3%*;HEK293 MPD ctr 2-1=i;HEK293 MPD ctr-1=11%*
Cc1sc2cc(-c3cccc([N+](=O)[O-])c3)c(-c3cccc([N+](=O)[O-])c3)c[n+]2c1C	i	-6.7*	i	i	i	-332%*	96%*	-54%*	66%*	74%*	i
CSc1ccc(Cc2ccc(Cl)cc2Cl)nn1	i	i	i	i	i	.	.	.	.	.	.
CN(C1=C(NC(=O)c2ccc(Cl)cc2)C(=O)c2ccccc2C1=O)c1ccccc1	i	-5.1*	i	i	i	-100%*	i	-32%*	65%*	i	i
CCc1ccc2[nH]c(=O)c(C(c3nnnn3Cc3ccc(OC)cc3)N3CCOCC3)cc2c1 (configuration not stated)	i	i	i	i	i	.	.	.	.	.	.
N=c1c(-c2nc3ccccc3[nH]2)cc(C(=O)c2cccs2)nn1-c1ccccc1	i	-7.7*	i	i	i	.	.	.	.	68%*	i	TRPC4 spec 2=58%*;TRPC4 spec=-14%*;HEK293 MPD ctr 2-1=i;HEK293 MPD ctr-1=-179%*
CCOc1cc(CN2CCCCC2)ccc1OC	i	i	i	i	i	.	.	.	.	.	.
O=C(O)c1ccc(NC(=O)C2(c3ccccc3)CCCC2)cc1	i	i	i	i	i	.	.	.	.	.	.
Cc1ccc2nc3c(cc(C(=O)NC4CCCC4)c(=N)n3C3CCCCC3)c(=O)n2c1	i	-6.4*	i	i	i	-186%*	i	-32%*	43%*	58%*	i

Screening data: PubChem BioAssay, Johns Hopkins Ion Channel Center
